Assay results: ChEMBL document CHEMBL1151981, “Bioactive pyridine-N-oxide disulfides from Allium stipitatum” (J Nat Prod, 2009)
Converted amounts (≈) assume the structure as drawn. The source made the active and inactive calls. No cut-off for these calls is given here.

Experiments:
[1] = test system: Mycobacterium tuberculosis; test: Antibacterial activity against Mycobacterium bovis BCG after 14 days by spot-culture growth inhibition assay; format: functional; details: variant bovis BCG, 336 h
Summary of the method: (§1)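 Mid-exponential cultures (BCG rotated in 7H9/ADC/Tween 80; H37Rv standing in 7H9/OADC/Tween 80) diluted to 10³ cells/mL. 5 µL spotted onto 7H10 agar with 10% OADC containing compound at 0.01, 0.1, 0.5, 1 and 5 µg/mL. Incubated at 37 °C for 14 days. MIC taken as lowest concentration with no growth; no-compound well as growth control.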

[2] = test system: Mycobacterium tuberculosis; test: Antibacterial activity against Mycobacterium bovis BCG at 0.01 to 5 ug/ml after 14 days by spot-culture growth inhibition assay; format: functional, organism-based; details: variant bovis BCG; summary of the method: as §1

**Q.** What does the source list for `CSCSSc1cccc[n+]1[O-]`?
**A.** MIC [1]: 0.1 µg/mL (≈ 0.456 µM); Activity [2]: Active

**Q.** For `CSSc1cccc[n+]1[O-]`, which MIC [1] is on record?
**A.** The MIC was 0.1 µg/mL (≈ 0.577 µM).

**Q.** What about the Activity [2] of the same compound?
**A.** Its Activity is “Active”.
